The source of these data is ChEMBL document CHEMBL1255517, “CD4 mimics targeting the HIV entry mechanism and their hybrid molecules with a CXCR4 antagonist” (Bioorg Med Chem Lett, 2010).

In data set [1] the test system is Human immunodeficiency virus 1. The data set is described as follows: Antiviral activity against HIV1 3B infected in human PM1 cells expressing CCR5 assessed as protection against virus-induced cytopathogenicity by MTT assay. Format: functional, organism-based. The note with it: Human immunodeficiency virus 1, 3B. Summed up: (§1)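 Cells were PM1/CCR5 infected with HIV-1, with viability read by MTT. IC50 is the compound concentration giving 50% protection against virus-induced cytopathogenicity. Values are means with standard deviation from at least three independent experiments.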
On the technique in general: Damage to the host cells serves as the signal in cytopathic effect assays.

Data set [2] can be described thus: Cytotoxicity against human PM1 cells expressing CCR5 by MTT assay. Format: cell-based. Summed up:
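Mock-infected PM1/CCR5 cells were exposed to compound, with viability read by MTT. CC50 is the concentration that reduces viability by 50%. Values are means with standard deviation from at least three independent experiments.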

For data set [3], the system named is Human immunodeficiency virus 1. The data set is described as follows: Antiviral activity against HIV1 3B infected in human MT2 cells assessed as protection against virus-induced cytopathogenicity by MTT assay. Format: functional, organism-based.
In data set [4] the test system is PM1. The data set is described as follows: Inhibition of CD4-induced monoclonal antibody 4C11 binding to HIV1 JR-FL infected in human PM1 cells expressing CCR5 at 100 uM after 15 mins by FACS analysis (reference value: 27.60). A general note: A flow cytometer gives signals particle by particle.
In data set [5] the test system is Human immunodeficiency virus 1. The data set is described as follows: Antiviral activity against HIV1 MNA infected in human PM1 cells expressing CCR5 assessed as protection against virus-induced cytopathogenicity by MTT assay. Format: functional, organism-based. The note with it: Human immunodeficiency virus 1, MNA. Summed up:
as §1

The test system of data set [6] is Human immunodeficiency virus 1. The data set is described as follows: Antiviral activity against HIV1 isolate 89.6 infected in human PM1 cells expressing CCR5 assessed as protection against virus-induced cytopathogenicity by MTT assay. Format: functional, organism-based. The conditions noted are these: Human immunodeficiency virus 1, isolate 89.6, PM1. Put shortly:
as §1

The nature of data set [7]: Selectivity index, ratio of CC50 for human PM1 cells expressing CCR5 to IC50 for HIV1 MNA. Format: functional.
Data set [8] can be described thus: Selectivity index, ratio of CC50 for human MT-2 cells to IC50 for HIV1 IIIB.
Data set [9] concerns the target C-X-C chemokine receptor type 4 (Homo sapiens, UniProt P61073). The data set is described as follows: Displacement of [125I]-SDF-1-alpha from CXCR4 expressed in CHO cells. Format: cell-based. (Displacement assays read how much labelled ligand stays bound in the presence of the test substance.)
Data set [10] can be described thus: Cytotoxicity against human MT2 cells by MTT assay. Format: cell-based.
Data set [11] concerns Human immunodeficiency virus 1. The data set is described as follows: Antiviral activity against HIV1 MTA infected in human PM1 cells expressing CCR5 assessed as protection against virus-induced cytopathogenicity by MTT assay. Format: functional, organism-based. The note with it: Human immunodeficiency virus 1, MTA. Summed up:
as §1

[12] abbreviates: Human immunodeficiency virus 1, 3B, MT2.

Bounds are passed on as bounds.

Chain of C-X-C chemokine receptor type 4 (P61073 whole entry): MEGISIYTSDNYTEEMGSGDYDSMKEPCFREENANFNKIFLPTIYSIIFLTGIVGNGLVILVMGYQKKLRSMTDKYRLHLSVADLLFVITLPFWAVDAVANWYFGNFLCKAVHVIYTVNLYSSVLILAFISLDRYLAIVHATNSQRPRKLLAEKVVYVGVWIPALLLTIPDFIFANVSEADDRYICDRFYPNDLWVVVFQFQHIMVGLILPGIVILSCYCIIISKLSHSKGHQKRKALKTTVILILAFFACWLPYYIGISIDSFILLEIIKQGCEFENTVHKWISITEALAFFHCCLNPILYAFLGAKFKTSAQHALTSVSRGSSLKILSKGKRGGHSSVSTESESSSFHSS

A word on the IC50: it is the point on the concentration scale where inhibition reaches its midpoint. The CC50 is the concentration giving 50% cytotoxicity. A higher CC50 goes with lower toxicity to the cells. Consider `CC1(C)CC(NC(=O)C(=O)Nc2ccc(Cl)cc2)CC(C)(C)N1`, for which the concentration for half-maximal inhibition (IC50) in data set [1] worked out at 8 µM; in data set [3] (setting [12]), 2.1 µM; in data set [5], 12 µM; in [6], 10 µM. Moreover, the CC50 in data set [2] came to 110 µM. In addition, in data set [4], the RFU was 18.4. For the same compound, the “Selectivity Index” value in data set [7] is reported as 19.2.

For `N=C(N)NCCC[C@H](NC(=O)[C@@H]1CSSC[C@H](NC(=O)[C@H](Cc2ccc3ccccc3c2)NC(=O)[C@H](CCCNC(=N)N)NC(=O)[C@H](CCCNC(=N)N)NC(=O)c2ccc(F)cc2)C(=O)N[C@@H](Cc2ccc(O)cc2)C(=O)N[C@@H](CCCNC(N)=O)C(=O)N[C@@H](CCCNC(=N)N)C(=O)N[C@H](CCCCNC(=O)CCC(=O)NCCCCN2CCC(NC(=O)C(=O)Nc3ccc(Cl)cc3)CC2)C(=O)N2CCC[C@H]2C(=O)N[C@@H](Cc2ccc(O)cc2)C(=O)N[C@@H](CCCNC(=N)N)C(=O)N[C@@H](CCCNC(N)=O)C(=O)N1)C(N)=O` [listing 1 of 2 here], the “Selectivity Index” value in [8] worked out at 169.

Usually EC50 stands for the concentration at which the effect is half-maximal. Low values mean an effect from little substance, high ones a need for much substance. In [9], `N=C(N)NCCC[C@H](NC(=O)[C@@H]1CSSC[C@H](NC(=O)[C@H](Cc2ccc3ccccc3c2)NC(=O)[C@H](CCCNC(=N)N)NC(=O)[C@H](CCCNC(=N)N)NC(=O)c2ccc(F)cc2)C(=O)N[C@@H](Cc2ccc(O)cc2)C(=O)N[C@@H](CCCNC(N)=O)C(=O)N[C@@H](CCCNC(=N)N)C(=O)N[C@H](CCCCNC(=O)CCC(=O)NCCCCN2CCC(NC(=O)C(=O)Nc3ccc(Cl)cc3)CC2)C(=O)N2CCC[C@H]2C(=O)N[C@@H](Cc2ccc(O)cc2)C(=O)N[C@@H](CCCNC(=N)N)C(=O)N[C@@H](CCCNC(N)=O)C(=O)N1)C(N)=O` [listing 2 of 2 here] yielded an EC50 of 0.0044 µM. Also, in data set [3] (setting [12]), the IC50 was 0.0509 µM. In [10], this compound gave a CC50 of 8.6 µM.

Take `NC(=O)NCCC[C@@H]1NC(=O)[C@H](CCCN=C(N)N)NC(=O)[C@H](Cc2ccc(O)cc2)NC(=O)[C@@H]2CCCN2C(=O)[C@@H](CCCCNC(=O)CCC(=O)NCCCCCCN2CCC(NC(=O)C(=O)Nc3ccc(Cl)cc3)CC2)NC(=O)[C@H](CCCN=C(N)N)NC(=O)[C@H](CCCNC(N)=O)NC(=O)[C@H](Cc2ccc(O)cc2)NC(=O)[C@@H](NC(=O)[C@H](Cc2ccc3ccccc3c2)NC(=O)[C@H](CCCN=C(N)N)NC(=O)[C@H](CCCN=C(N)N)NC(=O)c2ccc(F)cc2)CSSC[C@@H](C(=O)N[C@@H](CCCN=C(N)N)C(N)=O)NC1=O` [listing 1 of 2 here]: the “Selectivity Index” value in data set [8] came out at 219.

`Cc1ccc(NC(=O)C(=O)NC2CCNCC2)cc1`: in data set [2], the CC50 came out at 190 µM. Moreover, in [4], the RFU came out at 46. In data set [5], the IC50 was 20 µM.

Consider `CC(C)CN1CCC(NC(=O)C(=O)Nc2ccc(Cl)cc2)CC1`, for which the IC50 is above 100 µM in data set [1] and 28 µM in data set [11]. The CC50 in [2] was above 300 µM. The compound also displayed an RFU in data set [4] of 15.1.

The compound `NC(=O)NCCC[C@@H]1NC(=O)[C@H](CCCN=C(N)N)NC(=O)[C@H](Cc2ccc(O)cc2)NC(=O)[C@@H]2CCCN2C(=O)[C@@H](CCCCNC(=O)CCC(=O)NCCCCCCN2CCC(NC(=O)C(=O)Nc3ccc(Cl)cc3)CC2)NC(=O)[C@H](CCCN=C(N)N)NC(=O)[C@H](CCCNC(N)=O)NC(=O)[C@H](Cc2ccc(O)cc2)NC(=O)[C@@H](NC(=O)[C@H](Cc2ccc3ccccc3c2)NC(=O)[C@H](CCCN=C(N)N)NC(=O)[C@H](CCCN=C(N)N)NC(=O)c2ccc(F)cc2)CSSC[C@@H](C(=O)N[C@@H](CCCN=C(N)N)C(N)=O)NC1=O` [listing 2 of 2 here] showed an EC50 in data set [9] of 0.0187 µM. Moreover, in [3] (setting [12]), the IC50 came to 0.0365 µM. In addition, it took 8 µM to reach half-maximal cytotoxicity in data set [10] (CC50).

Regarding `O=C(Nc1ccc(Cl)cc1)C(=O)NC1CCNCC1`, in [2], the CC50 came out at 100 µM. In addition, the RFU in [4] came to 49.9. In data set [5], the IC50 is 8 µM.

Take `N=C(N)NCCC[C@H](NC(=O)[C@@H]1CSSC[C@H](NC(=O)[C@H](Cc2ccc3ccccc3c2)NC(=O)[C@H](CCCNC(=N)N)NC(=O)[C@H](CCCNC(=N)N)NC(=O)c2ccc(F)cc2)C(=O)N[C@@H](Cc2ccc(O)cc2)C(=O)N[C@@H](CCCNC(N)=O)C(=O)N[C@@H](CCCNC(=N)N)C(=O)N[C@H](CCCCNC(=O)CCC(=O)NCCCCCCCCN2CCC(NC(=O)C(=O)Nc3ccc(Cl)cc3)CC2)C(=O)N2CCC[C@H]2C(=O)N[C@@H](Cc2ccc(O)cc2)C(=O)N[C@@H](CCCNC(=N)N)C(=O)N[C@@H](CCCNC(N)=O)C(=O)N1)C(N)=O` [listing 1 of 2 here]: in [8], the “Selectivity Index” value turned out to be 244.

Turning to `CN1CCC(NC(=O)C(=O)Nc2ccc(Cl)cc2)CC1`, the IC50 was 67 µM in data set [1] and above 100 µM in [6]. In [2], the CC50 was above 300 µM. Further, the RFU in data set [4] was found to be 33.6.

In [2], `Cc1ccc(NC(=O)C(=O)NC2CC(C)(C)NC(C)(C)C2)cc1` returned a CC50 of 210 µM. Also, in data set [4], the RFU was found to be 8.66. Moreover, the half-inhibitory concentration (IC50) in [5] stood at 15 µM.

Compound `O=C(Nc1ccc(Br)cc1)C(=O)NC1CCNCC1` gave a CC50 in data set [2] of 50 µM. Besides, the RFU in data set [4] was 52.3. Also, the IC50 in [5] came to 6 µM.

Turning to `N=C(N)NCCC[C@H](NC(=O)[C@@H]1CSSC[C@H](NC(=O)[C@H](Cc2ccc3ccccc3c2)NC(=O)[C@H](CCCNC(=N)N)NC(=O)[C@H](CCCNC(=N)N)NC(=O)c2ccc(F)cc2)C(=O)N[C@@H](Cc2ccc(O)cc2)C(=O)N[C@@H](CCCNC(N)=O)C(=O)N[C@@H](CCCNC(=N)N)C(=O)N[C@H](CCCCNC(=O)CCC(=O)NCCCCCCCCN2CCC(NC(=O)C(=O)Nc3ccc(Cl)cc3)CC2)C(=O)N2CCC[C@H]2C(=O)N[C@@H](Cc2ccc(O)cc2)C(=O)N[C@@H](CCCNC(=N)N)C(=O)N[C@@H](CCCNC(N)=O)C(=O)N1)C(N)=O` [listing 2 of 2 here], in data set [9], a half-maximal response (EC50) required 0.0071 µM. In data set [3] (mt2), the IC50 was determined as 0.0353 µM. In data set [10], the midpoint of cytotoxicity, the CC50, lay at 8.6 µM.

In the case of `O=C(O)CN1CCC(NC(=O)C(=O)Nc2ccc(Cl)cc2)CC1`, the IC50 in data set [1] was above 100 µM. This compound also had a CC50 in [2] of 260 µM. This compound also had an RFU in data set [4] of 11.9.

For the compound `CC(=O)N1CCC(NC(=O)C(=O)Nc2ccc(Cl)cc2)CC1`, the IC50 in data set [1] and in data set [6] was above 100 µM in each case. For the same compound, in data set [2], the CC50 was above 300 µM. Besides, the RFU in data set [4] came out at 29.1.

With `O=C(O)CCC(=O)N1CCC(NC(=O)C(=O)Nc2ccc(Cl)cc2)CC1`, the IC50 in [1] and in [6] was above 100 µM in each case. In [2], this compound yielded a CC50 above 300 µM. This compound also returned an RFU in data set [4] of 26.1.

With `Cc1cn([C@H]2C[C@H](N=[N+]=[N-])[C@@H](CO)O2)c(=O)[nH]c1=O` [ZIDOVUDINE], the IC50 in [3] (setting [12]) was 0.0493 µM.

As for `CC(C)C(=O)N1CCC(NC(=O)C(=O)Nc2ccc(Cl)cc2)CC1`, in data set [1], the IC50 is above 100 µM. This compound also returned a CC50 in data set [2] of 45 µM. The compound further showed an RFU in [4] of 8.27.

In [2], `CC1(C)CC(NC(=O)C(=O)Nc2ccc(Br)cc2)CC(C)(C)N1` displayed a CC50 of 93 µM.
